# Experimental data taken from ChEMBL document CHEMBL3739420, “Benzoxazolone Carboxamides as Potent Acid Ceramidase Inhibitors: Synthesis and Structure-Activity Relationship (SAR) Studies” (J Med Chem, 2015).
# Calls of active or inactive are those of the source. The rule behind the calls is not given here.
# Columns and labels:
# [1] = Stability in 1 % DMSO containing phosphate-buffered solution assessed as half life at 10 uM at pH 7.4 under shaking by UPLC method; format: physicochemical; conditions: for half-life at 10 µM: phosphate-buffered solution, pH 7.4; for t1/2: buffer, pH 7.4, 10 µM
# Procedure, shortened: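 Compound incubated at 10 μM in PBS pH 7.4; half-life derived by fitting the decay profile.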
# Acid ceramidase = target: T1, Acid ceramidase (Homo sapiens, UniProt Q13510); assay: Inhibition of recombinant human acid ceramidase expressed in HEK293 cells using N-[(1S,2R)-2-hydroxy-1-(hydroxymethyl)-4-(2-oxochromen-7-yl)-oxybutyl]dodecanamide substrate preincubated for 10 mins; format: cell-based
# T1 sequence (Q13510 whole entry): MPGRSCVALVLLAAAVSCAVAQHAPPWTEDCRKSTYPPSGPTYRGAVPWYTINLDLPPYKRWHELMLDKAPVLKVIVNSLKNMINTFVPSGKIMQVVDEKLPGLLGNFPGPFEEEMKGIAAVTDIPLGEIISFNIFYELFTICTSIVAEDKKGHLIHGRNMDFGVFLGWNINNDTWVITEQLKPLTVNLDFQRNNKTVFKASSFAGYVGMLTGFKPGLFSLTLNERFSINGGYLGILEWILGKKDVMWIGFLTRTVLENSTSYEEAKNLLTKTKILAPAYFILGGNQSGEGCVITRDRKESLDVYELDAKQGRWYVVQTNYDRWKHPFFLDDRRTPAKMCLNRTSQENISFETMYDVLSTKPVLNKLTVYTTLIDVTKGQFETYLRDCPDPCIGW
# Procedure, shortened: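 AC-enriched lysosomal lysate from HEK293 cells stably expressing human AC, preincubated 10 min with compound. Coumarin-linked dodecanamide substrate then added at 5 μM final and incubated 3 h at 37 °C. Reaction stopped with MeOH, then NaIO4 at pH 10.6 for 2 h at 37 °C in the dark; umbelliferone fluorescence read at 355/460 nm. IC50 from nonlinear regression; mean of ≥2 determinations.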
# [2] = Chemical stability in AC assay buffer at 10 uM at pH 4.5 under shaking by UPLC method; format: physicochemical; conditions: pH 4.5, 10 µM
# Mus musculus [3] = assay: Inhibition of acid ceramidase in C57BL/6 mouse lung at 10 mg/kg, ip after 24 hrs by bicinchoninic acid based protein assay; format: functional, organism-based
# Procedure, shortened: (§1)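 Male C57BL/6 mice dosed ip at 10 mg/kg in 15% PEG/15% Tween-80/70% saline; lung and cerebral cortex collected 30 min–24 h after dosing. Lysosomal extracts were prepared by sonication and differential centrifugation, then incubated at pH 4.5 with 50 μM C12-ceramide for 1 h at 37 °C. Lauric acid product measured by UPLC–MS with an internal standard; activity expressed as % of vehicle; n = 6.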
# Mus musculus [4] = assay: Inhibition of acid ceramidase in C57BL/6 mouse lung assessed as decrease in sphingosine level at 10 mg/kg, ip after 3 hrs by LC-MS method; format: functional, organism-based
# Mus musculus [5] = assay: Inhibition of acid ceramidase in C57BL/6 mouse lung assessed as increase in dihydroceramide level at 10 mg/kg, ip upto 6 hrs by LC-MS method; format: functional, organism-based
# Mus musculus [6] = assay: Inhibition of acid ceramidase in C57BL/6 mouse lung assessed as increase in ceramide level at 10 mg/kg, ip upto 6 hrs by LC-MS method; format: functional, organism-based
# Mus musculus [7] = assay: Inhibition of acid ceramidase in C57BL/6 mouse lung assessed as decrease in sphingosine-1-phosphate level at 10 mg/kg, ip after 3 hrs by LC-MS method; format: functional, organism-based
# Mus musculus [8] = assay: Inhibition of acid ceramidase in C57BL/6 mouse cerebral cortex assessed as changes in sphingolipid level at 10 mg/kg, ip by LC-MS method; format: functional, organism-based
# Mus musculus [9] = assay: Inhibition of acid ceramidase in C57BL/6 mouse cerebral cortex at 10 mg/kg, ip after 24 hrs by bicinchoninic acid based protein assay; format: functional, organism-based; procedure, shortened: as §1
# [10] = target: T2, Acid ceramidase (Homo sapiens) (UniProt Q13510); assay: Inhibition of recombinant human acid ceramidase expressed in HEK293 cells at 5 uM using N-[(1S,2R)-2-hydroxy-1-(hydroxymethyl)-4-(2-oxochromen-7-yl)-oxybutyl]dodecanamide substrate preincubated for 10 mins; format: cell-based
# T2 sequence (whole entry): T1 sequence (Q13510 whole entry)
Structure (SMILES),half-life at 10 µM [1],IC50 (Acid ceramidase; read-out: IC50),further results
O=C(c1ccccc1)c1ccc2oc(=O)n(C(=O)NCCCCc3ccccc3)c2c1,–,24 nM,–
O=C(c1ccc(Cl)cc1)c1ccc2c(c1)oc(=O)n2C(=O)NCCCCc1ccccc1,274 min,–,Stability [2]: Stable
O=C(NCCCCc1ccccc1)n1c(=O)oc2ccccc21,–,–,t1/2 [1]: 45 min
COc1ccc(-c2ccc3oc(=O)n(C(=O)NCCCCc4ccccc4)c3c2)cc1,176 min,67 nM,–
O=C(NCCCCc1ccccc1)n1c(=O)oc2ccc(F)cc21,–,12 nM,–
O=C(NCCCCCCc1ccccc1)n1c(=O)oc2ccccc21,–,51 nM,–
O=C(NCCCCc1ccccc1)n1c(=O)oc2cc(Br)ccc21,–,–,"t1/2 [1]: 24 min; IC50 (Acid ceramidase; hek293, read-out: IC50): 31 nM"
O=C(NCCCCc1ccc([N+](=O)[O-])cc1)n1c(=O)oc2ccccc21,–,312 nM,–
O=C(NCCSCc1ccccc1)n1c(=O)oc2ccccc21,–,65 nM,–
O=C(NCCCCc1ccccc1)n1c(=O)oc2cc(Cl)ccc21,58 min,–,inhibition (Mus musculus [3]): Active; inhibition (Mus musculus [4]): Active; inhibition (Mus musculus [5]): Active; inhibition (Mus musculus [6]): Active; Stability [2]: Stable; inhibition (Mus musculus [7]): Active; inhibition (Mus musculus [8]): inactive; inhibition (Mus musculus [9]): Active
O=C(NCCCCc1ccccc1)n1c(=O)oc2cc([N+](=O)[O-])ccc21,–,–,Stability [2]: Stable
O=C(c1ccccc1)c1ccc2c(c1)oc(=O)n2C(=O)NCCCCc1ccccc1,98 min,–,Stability [2]: Stable
Cc1cccc2oc(=O)n(C(=O)NCCCCc3ccccc3)c12,–,–,IC50 (Acid ceramidase; hek293): ND(Unstable)
O=C(NCCc1ccccc1)n1c(=O)oc2ccccc21,–,121 nM,–
CN(CCNC(=O)n1c(=O)oc2ccccc21)Cc1ccccc1,–,–,inhibition [10]: inactive
O=C(NCCCCc1ccccc1)n1c(=O)oc2cccc(Br)c21,–,–,IC50 (Acid ceramidase; hek293): ND(Unstable)
O=C(NCCCCc1ccccc1)n1c(=O)oc2cc(-c3ccc(F)cc3)ccc21,> 300 min,–,–
O=C(NCCCCc1ccccc1)n1c(=O)oc2ccc([N+](=O)[O-])cc21,–,–,Stability [2]: Stable

# The next lines start with results.
half-life at 10 µM [1],IC50 (Acid ceramidase; read-out: IC50),Structure (SMILES),further results
> 300 min,–,O=C(NCCCCc1ccccc1)n1c(=O)oc2cc(-c3ccccc3)ccc21,–
55 min,–,O=C(NCCCCc1ccccc1)n1c(=O)oc2cc(Cl)c(Cl)cc21,–
–,649 nM,O=C(NCCOCc1ccccc1)n1c(=O)oc2ccccc21,–
296 min,42 nM,O=C(NCCCCc1ccccc1)n1c(=O)oc2ccc(-c3ccccc3)cc21,Stability [2]: Stable
–,25 nM,Cc1ccc(CCCCNC(=O)n2c(=O)oc3ccccc32)cc1,–
–,31 nM,O=C(NCCCCc1ccccc1)n1c(=O)oc2cc(F)ccc21,–
–,71 nM,O=C(NCCCCc1ccc2ccccc2c1)n1c(=O)oc2ccccc21,–
–,18 nM,O=C(NCCCCc1ccccc1)n1c(=O)oc2ccc(C(F)(F)F)cc21,–
–,15 nM,O=C(NCCCCc1ccccc1)n1c(=O)oc2ccc(Cl)cc21,–
7 min,–,O=C(NCCCCc1ccccc1)n1c(=O)oc2cccc(-c3ccccc3)c21,–
> 300 min,–,O=C(NCCCCc1ccccc1)n1c(=O)oc2c(-c3ccccc3)cccc21,–
132 min,–,COc1ccc(-c2ccc3c(c2)oc(=O)n3C(=O)NCCCCc2ccccc2)cc1,–
> 300 min,–,O=C(NCCCCc1ccccc1)n1c(=O)oc2ccc(-c3ccc(F)cc3)cc21,–
–,37 nM,O=C(NCCCCc1cccs1)n1c(=O)oc2ccccc21,–
